Data reported in ChEMBL document CHEMBL4828746, “Design, synthesis and evaluation of heteroaryldihydropyrimidine analogues bearing spiro ring as hepatitis B virus capsid protein inhibitors” (Eur J Med Chem, 2021).

Legend:
[1] = biological target: Core antigen (Hepatitis B virus) (UniProt Q03732); test: Inhibition of capsid protein in HBV infected in human HepDES19 cells assessed as inhibition of viral replication by measuring plus polarity DNA level at 10 uM incubated for 3 days by strand preferential qPCR analysis relative to control; type: cell-based; set-up: scale not given: the % may be the effect or the level left; details: time 3.0 day
Core antigen (Hepatitis B virus), sequence (Q03732 as listed by the source): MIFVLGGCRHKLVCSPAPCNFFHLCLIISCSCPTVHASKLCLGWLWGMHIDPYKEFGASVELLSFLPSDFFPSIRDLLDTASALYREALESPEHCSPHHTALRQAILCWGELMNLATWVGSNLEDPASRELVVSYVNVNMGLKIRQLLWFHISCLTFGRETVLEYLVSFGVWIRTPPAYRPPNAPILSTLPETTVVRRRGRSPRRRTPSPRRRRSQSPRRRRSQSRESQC
Procedure, shortened: (§1)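 HepDES19 cells (HepG2 line carrying a tetracycline-repressible HBV genotype D genome) seeded at 4 x 10^4/well without tetracycline. Compound added 48 h after induction in 1% DMSO, then 3 days at 37°C, 5% CO2. Lysates treated with micrococcal nuclease, then protease. Plus- or minus-strand DNA quantified by strand-preferential qPCR as % of DMSO control. Each compound screened at two concentrations only: 20 and 5 μM, or 10 and 3 μM.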

[2] = biological target: Core antigen (Hepatitis B virus) (UniProt Q03732); test: Inhibition of capsid protein in HBV infected in human HepDES19 cells assessed as inhibition of viral replication by measuring plus polarity DNA level at 3 uM incubated for 3 days by strand preferential qPCR analysis relative to control; type: cell-based; set-up: scale not given: the % may be the effect or the level left; details: time 3.0 day; procedure, shortened: as §1
[3] = biological target: Core antigen (Hepatitis B virus) (UniProt Q03732); test: Inhibition of capsid protein in HBV infected in human HepDES19 cells assessed as inhibition of viral replication by measuring minus polarity DNA level at 10 uM incubated for 3 days by strand preferential qPCR analysis relative to control; type: cell-based; set-up: scale not given: the % may be the effect or the level left; details: time 3.0 day; procedure, shortened: as §1
[4] = biological target: Core antigen (Hepatitis B virus) (UniProt Q03732); test: Inhibition of capsid protein in HBV infected in human HepDES19 cells assessed as inhibition of viral replication by measuring minus polarity DNA level at 3 uM incubated for 3 days by strand preferential qPCR analysis relative to control; type: cell-based; set-up: scale not given: the % may be the effect or the level left; details: time 3.0 day; procedure, shortened: as §1
[5] = biological target: Core antigen (Hepatitis B virus) (UniProt Q03732); test: Inhibition of capsid protein in HBV infected in human HepDES19 cells assessed as inhibition of viral replication by measuring plus polarity DNA level at 20 uM incubated for 3 days by strand preferential qPCR analysis relative to control; type: cell-based; set-up: scale not given: the % may be the effect or the level left; details: time 3.0 day
Procedure, shortened: as §1, with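 “tetracycline.” for “tetracycline. Compound added 48 h after induction in 1% DMSO, then 3 days at 37°C, 5% CO2.”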

[6] = biological target: Core antigen (Hepatitis B virus) (UniProt Q03732); test: Inhibition of capsid protein in HBV infected in human HepDES19 cells assessed as inhibition of viral replication by measuring minus polarity DNA level at 20 uM incubated for 3 days by strand preferential qPCR analysis relative to control; type: cell-based; set-up: scale not given: the % may be the effect or the level left; details: time 3.0 day; procedure, shortened: as §1
[7] = biological target: Core antigen (Hepatitis B virus) (UniProt Q03732); test: Inhibition of capsid protein in HBV infected in human HepDES19 cells assessed as inhibition of viral replication by measuring minus polarity DNA level at 5 uM incubated for 3 days by strand preferential qPCR analysis relative to control; type: cell-based; set-up: scale not given: the % may be the effect or the level left; details: time 3.0 day
Procedure, shortened: as §1, with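 “tetracycline.” for “tetracycline. Compound added 48 h after induction in 1% DMSO, then 3 days at 37°C, 5% CO2.”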

[8] = biological target: Core antigen (Hepatitis B virus) (UniProt Q03732); test: Inhibition of capsid protein in HBV infected in human HepDES19 cells assessed as inhibition of viral replication by measuring plus polarity DNA level at 3 uM incubated for 3 days by strand preferential qPCR analysis relative to control; set-up: scale not given: the % may be the effect or the level left; details: time 3.0 day
Hepatitis B virus [9] = test: Antiviral activity against HBV infected in human HepG2.2.15 cells assessed as inhibition of viral replication incubated for 8 days by southern blotting analysis; type: functional, organism-based; details: HepG2.2.15, 192 h
Hepatitis B virus [10] = test: Antiviral activity against HBV infected in human HepG2.2.15 cells assessed as inhibition of viral replication in presence of 50% human serum albumin; type: functional
[11] = biological target: Core antigen (Hepatitis B virus) (UniProt Q03732); test: Inhibition of capsid protein in HBV infected in human HepDES19 cells assessed as inhibition of viral replication by measuring minus polarity DNA level at 3 uM incubated for 3 days by strand preferential qPCR analysis relative to control; set-up: scale not given: the % may be the effect or the level left; details: time 3.0 day

| SMILES | Activity [5] | Activity [6] | Activity [7] | Activity [8] | Activity [11] | also measured |
| --- | --- | --- | --- | --- | --- | --- |
| CCOC(=O)C1=C(CN2CCC3(CC2)CCN(C(=O)OC(C)(C)C)CC3)NC(c2nccs2)=NC1c1ccc(F)cc1Br (stereo unspecified) |  |  |  |  |  | Activity [1]: 91.1%; Activity [2]: 93%; Activity [3]: 110%; Activity [4]: 74.5% |
| CCOC(=O)C1=C(CN2CCC3(CCN(C(=O)OC(C)(C)C)C3)C2=O)NC(c2nccs2)=NC1c1ccc(F)cc1Br (stereo unspecified) | 0.8% | 0.8% | 2.9% | 3.3% |  |  |
| CCOC(=O)C1=C(CN2CCC3(CC2)CNC3=O)NC(c2nccs2)=NC1c1ccc(F)cc1Br (stereo unspecified) | 2.4% | 2.5% | 3.4% | 2.7% |  |  |
| CCOC(=O)C1=C(CN2CCOCC2)NC(c2nccs2)=N[C@H]1c1ccc(F)cc1Br |  | 22.6% |  |  |  | EC50 (Hepatitis B virus [9]): 12 nM; EC90 (Hepatitis B virus [10]): 0.0557 µg/mL |
| CCOC(=O)C1=C(CN2CCC3(CC2)CN(C(=O)OC(C)(C)C)C3)NC(c2nccs2)=NC1c1ccc(F)cc1Br (stereo unspecified) |  |  |  |  |  | Activity [1]: 60.9%; Activity [2]: 87.7%; Activity [3]: 60.2%; Activity [4]: 83.7% |
| CCOC(=O)C1=C(CN2CCC3(CC2)CC(NC(=O)OC(C)(C)C)C3)NC(c2nccs2)=NC1c1ccc(F)cc1Br (stereo unspecified) | 111% | 117% |  |  | 97.2% |  |
| CCOC(=O)C1=C(CN2CCC3(CNC3)C2)NC(c2nccs2)=NC1c1ccc(F)cc1Br (stereo unspecified) | 82.2% | 88.8% |  |  | 84.5% |  |
| CCOC(=O)C1=C(CN2CCC3(CCNC3=O)CC2)NC(c2nccs2)=NC1c1ccc(F)cc1Br (stereo unspecified) | 18.3% | 37.8% | 44.1% |  |  |  |
| CCOC(=O)C1=C(CN2CCC3(CCN(C(=O)OC(C)(C)C)CC3)C2)NC(c2nccs2)=NC1c1ccc(F)cc1Br (stereo unspecified) | 102% | 87% |  |  | 80.1% |  |
| CCOC(=O)C1=C(CN2CC3(C2)CN(C(=O)OC(C)(C)C)C3)NC(c2nccs2)=NC1c1ccc(F)cc1Br (stereo unspecified) | 105% | 96.5% |  |  | 85.7% |  |
| CCOC(=O)C1=C(CN2CCC3(CC2)CCN(C(=O)OC(C)(C)C)C3)NC(c2nccs2)=NC1c1ccc(F)cc1Br (stereo unspecified) |  |  |  |  |  | Activity [1]: 92.5%; Activity [2]: 85.3%; Activity [3]: 76.1%; Activity [4]: 85% |
| CCOC(=O)C1=C(CN2CC3(CCNC3)CC2=O)NC(c2nccs2)=NC1c1ccc(F)cc1Br (stereo unspecified) | 120% | 68.9% |  |  |  |  |
| CCOC(=O)C1=C(CN2CCC3(CCNC3)C2=O)NC(c2nccs2)=NC1c1ccc(F)cc1Br (stereo unspecified) | 109% | 81.4% |  |  |  |  |
| CCOC(=O)C1=C(CN2CCC3(CNC(=O)C3)C2)NC(c2nccs2)=NC1c1ccc(F)cc1Br (stereo unspecified) | 3% | 2.5% | 2.3% | 2.8% |  |  |
| CCOC(=O)C1=C(CN2CC3(CNC3)C2)NC(c2nccs2)=NC1c1ccc(F)cc1Br (stereo unspecified) | 87.4% | 94.8% |  |  | 85.9% |  |
| CCOC(=O)C1=C(CN2CC3(CNC3)CC2=O)NC(c2nccs2)=NC1c1ccc(F)cc1Br (stereo unspecified) | 108% | 85.3% |  |  |  |  |
| CCOC(=O)C1=C(CN2CC3(CCN(C(=O)OC(C)(C)C)C3)CC2=O)NC(c2nccs2)=NC1c1ccc(F)cc1Br (stereo unspecified) | 1.8% | 1.3% | 2.9% | 2.7% |  |  |
| CCOC(=O)C1=C(CN2CCC3(CC2)CC(=O)NC3=O)NC(c2nccs2)=NC1c1ccc(F)cc1Br (stereo unspecified) | 22.4% | 34.8% | 21.1% | 18.9% |  |  |
| CCOC(=O)C1=C(CN2CCC3(CC(=O)N(Cc4ccccc4)C3=O)C2)NC(c2nccs2)=NC1c1ccc(F)cc1Br (stereo unspecified) | 2% | 2.2% | 2.8% | 3% |  |  |
| CCOC(=O)C1=C(CN2CC3(CC2=O)CN(C(=O)OC(C)(C)C)C3)NC(c2nccs2)=NC1c1ccc(F)cc1Br (stereo unspecified) | 3.5% | 1.8% | 2.5% | 2.4% |  |  |
| CCOC(=O)C1=C(CN2CCC3(CC2)CNC3)NC(c2nccs2)=NC1c1ccc(F)cc1Br (stereo unspecified) | 113% | 93.4% |  |  | 70.8% |  |
| CCOC(=O)C1=C(CN2CCC3(CCNCC3)C2)NC(c2nccs2)=NC1c1ccc(F)cc1Br (stereo unspecified) | 88.4% | 86.4% |  |  | 69.9% |  |
| CCOC(=O)C1=C(CN2CCC3(CC2)OCCO3)NC(c2nccs2)=NC1c1ccc(F)cc1Br (stereo unspecified) | 3.4% | 3.4% | 3.1% | 3.8% |  |  |
| CCOC(=O)C1=C(CN2CCC3(CCNC3)CC2)NC(c2nccs2)=NC1c1ccc(F)cc1Br (stereo unspecified) | 105% | 99.6% |  |  | 72.5% |  |
| CCOC(=O)C1=C(CN2CCC3(CC2)CNC(=O)C3)NC(c2nccs2)=NC1c1ccc(F)cc1Br (stereo unspecified) | 2.4% | 2.7% | 4% | 3.4% |  |  |
| CCOC(=O)C1=C(CN2CCC3(CCN(C(=O)OC(C)(C)C)C3)C2)NC(c2nccs2)=NC1c1ccc(F)cc1Br (stereo unspecified) | 16.8% | 28.8% |  |  | 67.1% |  |
| Nc1ccn([C@@H]2CS[C@H](CO)O2)c(=O)n1 [LAMIVUDINE] | 4% | 11.8% |  | 23.9% | 79.1% | EC50 (Hepatitis B virus [9]): 325 nM |
| CCOC(=O)C1=C(CN2CCC3(CC2)CC(N)C3)NC(c2nccs2)=NC1c1ccc(F)cc1Br (stereo unspecified) | 114% | 105% |  |  | 69.9% |  |
| CCOC(=O)C1=C(CN2CCC3(CCNCC3)CC2)NC(c2nccs2)=NC1c1ccc(F)cc1Br (stereo unspecified) | 106% | 97.7% |  |  | 67.1% |  |
| CCOC(=O)C1=C(CN2CCC3(C2)CN(C(=O)OC(C)(C)C)C3)NC(c2nccs2)=NC1c1ccc(F)cc1Br (stereo unspecified) | 54.7% | 56.5% |  |  | 85.3% |  |
